Hck Nef HTS: human Hck-Nef kinase inhibition; P08631; Recombinant Hck-YEEI plus Nef, Z-Lyte FRET kinase assay; inhibition, % at 20 µM; 0.68% of 220,000 active; AID 463187;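 active = Hck-Nef kinase inhibition above about 50%, limit read from the data; inactive = inhibition below that limit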;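 also: 0% = DMSO with Hck plus Nef and 100% = Hck alone without Nef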
14-3-3 Bad PPI: disrupts binding of bovine 14-3-3 zeta to phospho-Bad peptide; TR-FRET 14-3-3zeta/Dy647-pBad peptide displacement, 1 h; inhibition, % at 21.7 µM; 0.71% of 220,000 active; AID 781;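 active = inhibition above about 70%, limit read from the data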;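 also: 0% = full 14-3-3 plus peptide FRET controls and 100% = background without 14-3-3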
MDM2 E3 inh: blocks human Mdm2 ubiquitin ligase activity; Q00987; cell-based MDM2 ubiquitination luciferase reporter, 2 h; 0 = plate control, 100 = twice control, blank-subtracted; signal enhancement, % at 5 µM; 0.11% of 210,000 active; AID 1230;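 active = signal enhancement of 30% or more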;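 also: luminescence tracks abundance of the self-degrading MDM2-luciferase fusion protein; higher signal means inhibition of MDM2 E3 ligase activity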
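system = mammalian cells stably expressing self-ubiquitinating, self-degrading MDM2 E3–luciferase fusion | quantity = 2000 cells per well seeded | incubation = 4 h cell settling then 2 h compound exposure, 37 °C | signal = SteadyLite luminescence, 15 min reagent step | benchmarks = plate control and blank wells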
Tb hexokinase: T. brucei hexokinase 1 inhibition; recombinant TbHK1, G6PDH-coupled NADH A340; inhibition, % at 10 µM; 0.11% of 220,000 active; AID 1430;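 active = inhibition of 50% or more in the single-dose primary screen; inactive = inhibition below 50%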
Wee1 stabilizer: human Wee1 degradation inhibition, primary screen | AID 1321 | 1.2% of 220,000 active | P30291 | HeLa Luc-Wee1K328M stability, luciferase luminescence; 100% = proteasome inhibitor MG132 effect | reporter increase, % at 5 µM;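 active = activation above the mean of all tested compounds plus 3 SD, set per screening run, cut at about 8.8% in these data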;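 also: cells exposed to compound for 20 h before luminescence read; 0% = DMSO alone and 100% = MG132 at 30 µM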
Target sequence (P30291 whole entry K328M): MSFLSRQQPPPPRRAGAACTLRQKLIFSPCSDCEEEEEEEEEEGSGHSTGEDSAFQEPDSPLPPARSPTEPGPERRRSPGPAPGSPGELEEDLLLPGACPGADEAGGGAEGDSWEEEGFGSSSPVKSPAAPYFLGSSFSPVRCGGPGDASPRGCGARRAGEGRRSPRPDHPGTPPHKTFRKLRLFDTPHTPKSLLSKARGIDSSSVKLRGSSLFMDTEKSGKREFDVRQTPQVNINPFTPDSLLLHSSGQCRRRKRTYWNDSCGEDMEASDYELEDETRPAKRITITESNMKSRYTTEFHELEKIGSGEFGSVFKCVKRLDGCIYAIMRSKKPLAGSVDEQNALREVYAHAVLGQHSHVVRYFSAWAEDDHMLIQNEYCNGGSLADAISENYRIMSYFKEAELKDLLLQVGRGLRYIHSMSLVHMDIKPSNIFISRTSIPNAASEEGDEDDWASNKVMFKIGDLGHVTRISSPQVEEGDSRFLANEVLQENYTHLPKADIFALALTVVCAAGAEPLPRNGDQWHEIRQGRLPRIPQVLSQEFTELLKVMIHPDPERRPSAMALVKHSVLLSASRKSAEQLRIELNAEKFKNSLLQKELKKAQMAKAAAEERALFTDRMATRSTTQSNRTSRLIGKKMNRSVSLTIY
Active calls of the source: *; x = no result given; ! = not confirmed by another sample; [ ] = another dose, or the depositor's remark. The list is not random: actives were taken first. Their share in the collection is about 2.7%.

SMILES	Hck Nef HTS	14-3-3 Bad PPI	MDM2 E3 inh	Tb hexokinase	Wee1 stabilizer
CCN(c1ccccc1)S(=O)(=O)c1ccc(Cl)c(NC(=O)COC(=O)c2cc(O)c3ccccc3c2O)c1	79.9*	10.6	x	0.0	2.4
COC(=O)Cc1cc(=O)[nH]c(/N=C(\N)Nc2ccc(C(C)C)cc2)n1	18.1	-1.0	-4.4	-6.9	-2.5
CC(=O)Nc1ccc(S(=O)(=O)Nc2nc3ccccc3nc2Nc2ccc(O)cc2)cc1	13.1	-1.8	-16.4	-29.8	2.1
COc1ccccc1NC(=S)NC(=O)c1ccc(-c2ccc(Cl)cc2)o1	-0.3	-2.8	-4.4	-24.0	14.2*
CCOC(=O)C1C(c2ccccc2)N(C)OC1(O)C(F)(F)F (stereo not given)	0.7	-15.7	35.0*	0.1	-2.1
CC(C)Sc1nc(-c2cccs2)nc2c1c(=O)n(C)c(=O)n2C	53.2*	-4.0	-9.4	1.1	-2.8
S=C(c1ccc(-c2ccc(Cl)cc2Cl)o1)N1CCCCC1	-2.0	-10.4	-3.5	-2.9	10.2*
O=C1CCCC(O)=C1C=NCc1ccccc1	14.3	-17.2	-16.6	-1.8	-0.6
COc1ccc(N(CC(=O)Nc2nccs2)S(=O)(=O)c2c(C)[nH]c(=O)[nH]c2=O)cc1	11.6	1.2	-16.8	-8.1	-0.5
O=C(NC1CCCC1)C1CCCN1C(=O)Oc1ccccc1 (stereo not given)	0.0	-6.1	-2.3	0.8	-2.8
CC(C)n1c(=N)c(C(=O)NCCc2ccccc2)cc2c(=O)n3ccccc3nc21	138.1*	9.3	23.0	-7.7	3.4
NC(N)=NS(=O)(=O)c1ccc(NC(=S)NC(=O)c2sc3ccccc3c2Cl)cc1	19.5	75.7*	-8.9	-7.4	6.3
Fc1ccccc1N1CCN(c2nc(-c3cccs3)nc3ccccc23)CC1	20.3	-3.3	-2.1	-13.8	3.3
COc1ccc(NC2=C(NCCO)C(=O)c3ccccc3C2=O)cc1	3.8	-3.4	-10.5	0.6	2.5
CCN(CC)c1ccc(/C=N/NC(=O)c2ccccn2)cc1	-24.7	2.3	-39.2	-40.8	9.5*
CCC(C)[C@H](NC(=O)NCC1CCCO1)C(=O)OC (stereo not given in full)	1.9	-2.7	6.2	-0.1	-1.9
Cc1cc(C)c(C(=O)Cn2nc(C)c([N+](=O)[O-])c2C)cc1C	27.3	-5.4	-5.2	-1.8	10.4*
CN(CC(=O)OCC(=O)c1c(N)n(C)c(=O)n(C)c1=O)S(=O)(=O)c1ccc(Cl)cc1	2.8	6.2	-5.6	1.9	-0.7
C#CCn1cc(/C=N/NC(=O)COc2cccc3cccnc23)c2ccccc21	31.4	92.1*[fluorescence artefact?]	-11.9	2.9	-0.3
O=C(c1ccc([N+](=O)[O-])cc1[N+](=O)[O-])N1CCCC1	19.7	2.0	1.2	-5.1	0.1
Cc1ccccc1C(=O)Nc1nc2n(n1)C(c1ccccc1)CC(=O)N2 (stereo not given)	-2.2	-7.8	-14.8	-5.9	-1.2
COC(=O)Nc1ccc2c(c1)N(C(=O)CCN1CCN3CCCC3C1)c1ccccc1CC2 (stereo not given)	-3.5	72.2*!	-20.2	-1.8	-0.8
COc1ccc(-c2cnc[nH]2)cc1	22.6	-10.6	-12.0	-5.0	-1.0
O=c1[nH]c2ccccc2c2ccccc12	30.0	3.9	-13.7	-9.4	-0.5
CCOc1ccccc1N1CCN(S(=O)(=O)CC)CC1	-1.0	5.5	-2.1	-5.0	2.5
SMILES	Hck Nef HTS	14-3-3 Bad PPI	MDM2 E3 inh	Tb hexokinase	Wee1 stabilizer
COc1cccc2cc(C(=O)Oc3ccc(NC(C)=O)cc3)c(=O)oc12	0.8	14.2	-2.3	-10.9	-0.3
O=C(NC1CCCC1)c1cc(Cl)ccc1[N+](=O)[O-]	2.8	6.1	5.0	20.6	-0.9
CC(NCc1ccc(N(C)C)cc1)C1CC2CCC1C2 (stereo not given)	-2.0	77.8*	-14.8	-4.5	0.2
CNC(=O)COC(=O)c1ccc(Cl)c(S(=O)(=O)N2CCCC2)c1	21.5	-2.4	-8.4	-2.0	10.1*
NS(=O)(=O)c1ccc(CCNC(=O)C2CCN(S(=O)(=O)c3ccc(Br)s3)CC2)cc1	16.8	-11.7	-26.6	-5.3	-2.8
CN1CCN(c2ccc(C(=O)c3ccc(F)cc3)cc2)CC1	0.2	-16.1	-14.8	-31.3	9.0*
Cc1oc(-c2ccccc2F)nc1CS(=O)(=O)CC(=O)NCc1ccco1	20.8	-3.7	-12.1	6.5	9.2*
COc1ccc(OCC(=O)Nc2ccccc2Cl)cc1	18.4	-5.7	-14.4	4.4	-1.1

Assay outcomes (PubChem)
